Legend:
Rattus norvegicus [1] = experiment: Toxicity in Wistar albino rat assessed as ulcer index at 200 mg/kg, ip administered once daily for 3 days; format: organism-based; design: dose 200 mg/kg, route intraperitoneal; settings: in vivo, 72 h
Procedure, shortened: (§1)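 Wistar albino rats of either sex (150–200 g), six per group, housed at 25 °C, 45–55% RH, 12-h light/dark cycle and acclimatized one week. Dosing was intraperitoneal as a suspension in 10% v/v Tween-80, with a vehicle-only control group. Animals were fasted 36 h, then pylorus-ligated (Shay method) on day 4 and sacrificed 4 h later for ulcer index. Values are mean ± SEM (n = 6), analysed by one-way ANOVA.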

Rattus norvegicus [2] = experiment: Antiinflammatory activity in rat assessed as inhibition of carrageenan-induced paw oedema at 10 mg/kg, po after 30 mins; format: functional; design: scale not given: the % may be the effect or the level left
Procedure, shortened: (§2)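 Rats, six per group, were dosed orally (10 or 20 mg/kg, suspension in 1% carboxymethyl cellulose) before carrageenan paw injection. Paw volume was read by mercury-displacement plethysmography just before and 30 min, 1, 2 and 3 h after carrageenan. %inhibition = 100[1 − (a − x)/(b − y)], with the test group's pre/post volumes set against the vehicle control group's. Reported as mean ± SEM (n = 6) with ANOVA.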

Rattus norvegicus [3] = experiment: Antiinflammatory activity in rat assessed as inhibition of carrageenan-induced paw oedema at 20 mg/kg, po after 30 mins; format: functional; design: scale not given: the % may be the effect or the level left; procedure, shortened: as §2
Rattus norvegicus [4] = experiment: Antiinflammatory activity in rat assessed as inhibition of carrageenan-induced paw oedema at 10 mg/kg, po after 1 hr; format: functional; design: scale not given: the % may be the effect or the level left; procedure, shortened: as §2
Rattus norvegicus [5] = experiment: Antiinflammatory activity in rat assessed as inhibition of carrageenan-induced paw oedema at 20 mg/kg, po after 1 hr; format: functional; design: scale not given: the % may be the effect or the level left; procedure, shortened: as §2
Rattus norvegicus [6] = experiment: Antiinflammatory activity in rat assessed as inhibition of carrageenan-induced paw oedema at 10 mg/kg, po after 2 hrs; format: functional; design: scale not given: the % may be the effect or the level left; procedure, shortened: as §2
Rattus norvegicus [7] = experiment: Antiinflammatory activity in rat assessed as inhibition of carrageenan-induced paw oedema at 20 mg/kg, po after 2 hrs; format: functional; design: scale not given: the % may be the effect or the level left; procedure, shortened: as §2
Rattus norvegicus [8] = experiment: Antiinflammatory activity in rat assessed as inhibition of carrageenan-induced paw oedema at 10 mg/kg, po after 3 hrs; format: functional; design: scale not given: the % may be the effect or the level left; procedure, shortened: as §2
Rattus norvegicus [9] = experiment: Antiinflammatory activity in rat assessed as inhibition of carrageenan-induced paw oedema at 20 mg/kg, po after 3 hrs; format: functional; design: scale not given: the % may be the effect or the level left; procedure, shortened: as §2
Rattus norvegicus [10] = experiment: Toxicity in Wistar albino rat assessed as ulcer index at 20 mg/kg, ip administered once daily for 3 days; format: organism-based; design: dose 20 mg/kg, route intraperitoneal; settings: in vivo, 72 h; procedure, shortened: as §1
Mus musculus [11] = experiment: Analgesic activity in Wister albino mice at 10 mg/kg, po after 1 hr by tail-flick test
Mus musculus [12] = experiment: Analgesic activity in Wister albino mouse at 20 mg/kg, po after 1 hr by tail-flick test
Mus musculus [13] = experiment: Analgesic activity in Wister albino mice at 10 mg/kg, po after 2 hrs by tail-flick test
Mus musculus [14] = experiment: Analgesic activity in Wister albino mice at 20 mg/kg, po after 2 hrs by tail-flick test
Mus musculus [15] = experiment: Analgesic activity in Wister albino mice at 10 mg/kg, po after 3 hrs by tail-flick test
Mus musculus [16] = experiment: Analgesic activity in Wister albino mice at 20 mg/kg, po after 3 hrs by tail-flick test
Mus musculus [17] = experiment: Analgesic activity in Wister albino mice at 10 mg/kg, po after 30 mins by tail-flick test
Mus musculus [18] = experiment: Analgesic activity in Wister albino mice at 20 mg/kg, po after 30 mins by tail-flick test

SMILES | UI (Rattus norvegicus [1]) | Activity (Rattus norvegicus [2]) [%] | Activity (Rattus norvegicus [3]) [%] | Activity (Rattus norvegicus [4]) [%] | Activity (Rattus norvegicus [5]) [%] | Activity (Rattus norvegicus [6]) [%] | Activity (Rattus norvegicus [7]) [%] | Activity (Rattus norvegicus [8]) [%] | Activity (Rattus norvegicus [9]) [%] | UI (Rattus norvegicus [10]) | Activity (Mus musculus [11]) [%] | Activity (Mus musculus [12]) [%] | Activity (Mus musculus [13]) [%] | Activity (Mus musculus [14]) [%] | Activity (Mus musculus [15]) [%] | Activity (Mus musculus [16]) [%] | Activity (Mus musculus [17]) [%] | Activity (Mus musculus [18]) [%]
CC(=O)Oc1ccccc1C(=O)O [ASPIRIN] | 1.73 |  |  |  |  |  |  |  |  |  |  |  |  |  |  |  |  | 
N#Cc1c(N)nc2[nH]c(=S)[nH]c(=O)c2c1-c1ccc(N2CCCCC2)cc1 |  | 35 | 45 | 37 | 49 | 45 | 51 | 29 | 36 | 0.58 | 51 | 64 | 55 | 69 | 39 | 47 | 46 | 63
